Rin1 Abl inh: inhibitors of human Rin1-Abl protein interaction. P00519+Q13671. TR-FRET Rin1/Abl binding, biochemical. inhibition, % at 7.35 µM. 0.4% of 360,000 active; in the data active = inhibition above about 5%, passing the limit was not always enough
MBD2 DNA inh: blocks human MBD2 binding to methylated DNA. TR-FRET, MBD2 binding to methylated oligonucleotide. inhibition, % at 4.4 µM. 0.31% of 370,000 active; in the data active = inhibition above about 13%
Target sequence (Q9UBB5 whole entry, looked up): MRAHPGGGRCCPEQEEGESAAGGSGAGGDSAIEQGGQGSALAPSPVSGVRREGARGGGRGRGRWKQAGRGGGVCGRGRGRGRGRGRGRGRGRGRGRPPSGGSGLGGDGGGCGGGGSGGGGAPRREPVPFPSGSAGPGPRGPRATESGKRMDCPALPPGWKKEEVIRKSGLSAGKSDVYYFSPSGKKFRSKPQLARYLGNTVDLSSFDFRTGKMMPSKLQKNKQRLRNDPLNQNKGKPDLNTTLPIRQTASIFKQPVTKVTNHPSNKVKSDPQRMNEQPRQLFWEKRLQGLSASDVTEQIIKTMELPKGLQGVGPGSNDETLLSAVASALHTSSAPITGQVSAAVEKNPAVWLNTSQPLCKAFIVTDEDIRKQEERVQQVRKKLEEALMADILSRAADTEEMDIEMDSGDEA
TDP2 absorb: blocks human TDP2 phosphodiesterase activity | AID 720702 | recombinant TDP2, T5PNP hydrolysis, p-nitrophenol absorbance 415 nm | inhibition, % at 12.8 µM | 0.34% of 370,000 active | O95551;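 active = inhibition above the mean of all tested compounds plus 3 SD, set per campaign, cut at about 25% in these data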
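Test system: human TDP2 enzyme; Input: 120 nM TDP2 per well; Buffer or medium: Mg2+-containing Tris-HCl buffer, pH 7.5; Reagent: 5 mM T5PNP; Dosing: 12.8 µM single point, 1% DMSO; Incubation: reaction 2 h, 37 °C; Detection: p-Nitrophenol epi absorbance; Read-out: % inhibition relative to enzyme-containing and enzyme-free wells; Replicates: single well per compound.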
UHRF1 binding: blocks human UHRF1 binding to methylated DNA; Q96T88; UHRF1 binding to methylated oligo, TR-FRET; inhibition, % at 4.4 µM; 0.75% of 370,000 active; AID 687016; in the data active = inhibition above about 21%;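 also: UHRF1 SRA domain binding a hemimethylated CpG hairpin DNA probe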
LEDGF integ inh: blocks HIV-1 LEDGF/p75-dependent DNA integration | inhibition, % at 3.7 µM | 0.64% of 370,000 active | AID 743269 | TR-FRET IN-LEDGF/p75 DNA integration, Eu/Cy5;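 active = inhibition above the screen-wide mean plus 3 SD, cut at about 13% in these data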;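 also: signal is the Cy5 over europium emission ratio at 671 and 618 nm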
IN multimer act: activates HIV-1 integrase multimerization in LEDGF counter-screen. shares compounds with LEDGF integ inh. activation, % at 7.7 µM. TR-FRET HIV-1 integrase multimerization, biochemical. 17% of 2,000 active; in the data active = activation above about 8.9%
TRFRET interf: optically interferes with TR-FRET readout in LEDGF counter-screen; 2,000 tested, under 10 active; inhibition, % at 7.7 µM; shares compounds with LEDGF integ inh; TR-FRET optical interference counterscreen, HIV-1 IN multimerization;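 active = inhibition above the mean over all tested compounds plus 3 SD, which no compound reached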
LEDGF integ conf: LEDGF/p75-dependent HIV-1 integration inhibition, confirmation | shares compounds with LEDGF integ inh | TR-FRET LEDGF/p75-dependent HIV-1 integration, biochemical | inhibition, % at 3.7 µM | 36% of 2,000 active | AID 1053136; in the data active = inhibition above about 14%
Large screens that a line does not name were inactive (follow-up assays come after a bar, where shown). Rows were chosen to be rich in hits. Some 1.9% of all compounds tested hit in one or more screens of this group.

Cc1sc2nc(SCC(=O)c3ccc(O)c(O)c3)n(C)c(=O)c2c1C	LEDGF integ inh 20 (no result: Rin1 Abl inh) | IN multimer act 26 | TRFRET interf inactive | LEDGF integ conf 46
Cc1cccc(CNc2ncnc3ccc(-c4ccc5c(c4)OCO5)cc23)c1	LEDGF integ inh 15.4 | IN multimer act inactive | TRFRET interf inactive | LEDGF integ conf inactive
Cc1nn(-c2ccccc2)c(N2CCCC2)c1/C=N/NC(=O)c1cc2ccccc2cc1O	LEDGF integ inh 14.3 | IN multimer act inactive | TRFRET interf inactive | LEDGF integ conf inactive
Cc1ccc(C(=O)NCCn2cc(SCC(=O)Nc3cc(C)on3)c3ccccc32)cc1	none
COc1ccc(N2C(=O)c3n[nH]c(C(C)C)c3C2c2ccc(C)cc2)cc1 (configuration not stated)	none (no result: Rin1 Abl inh)
COC(=O)[C@@]12C[C@@H](CC(=O)N3CCN(C(=O)c4ccco4)CC3)C(=O)N(Cc3cccc4ccccc34)C1=CCC(C)(C)C2	LEDGF integ inh 21.5 (no result: Rin1 Abl inh) | IN multimer act inactive | TRFRET interf inactive | LEDGF integ conf inactive
COc1ccc(C2C(C#N)=C(N)OC3=C2C(=O)CC(C)(C)C3)cc1Cn1nc(C)c([N+](=O)[O-])c1C (configuration not stated)	LEDGF integ inh 14 | IN multimer act inactive | TRFRET interf inactive | LEDGF integ conf inactive
O=S(=O)(c1ccc(NC(=S)N/N=C/c2ccc(O)c(O)c2)cc1)N1CCOCC1	LEDGF integ inh 18 | IN multimer act inactive | TRFRET interf inactive | LEDGF integ conf 14
CC(C)(C)OC(=O)NCc1cc(F)ccc1/C=C/S(=O)(=O)NCc1ccc(F)cc1	none (no result: Rin1 Abl inh)
O=C(Cn1cnc2c(nnn2-c2ccccc2)c1=O)NCc1ccc(F)cc1	UHRF1 binding 32.5, LEDGF integ inh 15.2 | IN multimer act inactive | TRFRET interf inactive | LEDGF integ conf inactive
Cc1ccc(NC(=O)c2ccc(CSc3ccccn3)cc2)c(O)c1	LEDGF integ inh 82.4 | IN multimer act inactive | TRFRET interf inactive | LEDGF integ conf inactive
O/N=C1\CCC\C1=C/c1ccco1	none
COC(=O)c1ccc(CSc2ccccc2NC(=S)Nc2cccc(SC)c2)o1	none
CCOC(=O)[C@]12CCCCC/C=C\1N(Cc1ccc(OC)cc1)C(=O)[C@H]2CC(=O)NCC1CCCCC1	none (no result: Rin1 Abl inh)
CCOC(=O)[C@]12CCCCC/C=C\1N(CCc1ccc(Cl)cc1)C(=O)[C@H]2CC(=O)NCCc1ccccc1OC	LEDGF integ inh 18.0 (no result: Rin1 Abl inh) | IN multimer act inactive | TRFRET interf inactive | LEDGF integ conf inactive
Cc1ccc2c(Cl)cc(Cl)c(OCC(=O)NCCc3ccccn3)c2n1	none
CCOC(=O)c1cnc2ccc(C)cc2c1NCCN1CCOCC1	LEDGF integ inh 43.7 | IN multimer act inactive | TRFRET interf inactive | LEDGF integ conf inactive
CCn1c(COc2ccc(=O)n(-c3ccccc3)n2)nnc1SCc1cccc(OC)c1	none
FC(F)(F)Oc1cccc(Cn2ccc3ccc(-c4ccc5ccn(Cc6ccccc6)c5c4)cc32)c1	none (no result: Rin1 Abl inh)
Oc1cccc(/C=N/Nc2ncnc3c2ncn3Cc2ccccc2)c1	none
CN(C)C1CCN(Cc2cc(COCc3ccccc3)c3cccnc3c2O)C1 (configuration not stated)	none (no result: MBD2 DNA inh, TDP2 absorb, UHRF1 binding, LEDGF integ inh)
CC(=O)c1ccc(NC(=O)C(C)OC(=O)/C=C/c2ccco2)cc1 (configuration not stated)	LEDGF integ inh 19 | IN multimer act inactive | TRFRET interf inactive | LEDGF integ conf inactive
O=c1[nH]c(CN2CCc3ccccc32)nc2scc(-c3cccs3)c12	LEDGF integ inh 18 | IN multimer act inactive | TRFRET interf inactive | LEDGF integ conf inactive
COc1cccc(/C=C2\CC3(OC(=O)C4CCCC4)CCCN2C3)c1 (configuration not stated)	none (no result: Rin1 Abl inh)
CC1=NN(c2cccc(C(=O)O)c2)C(=O)/C1=C\C=C/c1ccccc1	LEDGF integ inh 16 | IN multimer act inactive | TRFRET interf inactive | LEDGF integ conf 16
CCCCN1C(=O)C(=Nc2cccc3cnccc23)c2ccccc21	LEDGF integ inh 16.1 | IN multimer act inactive | TRFRET interf inactive | LEDGF integ conf 23.5
CC(=O)Nc1sc2c(c1-c1nc3ccccc3s1)CCN(C(C)C)C2	none (no result: MBD2 DNA inh, TDP2 absorb, UHRF1 binding, LEDGF integ inh)
N#Cc1nc(-c2ccccc2F)oc1NCc1ccccc1	LEDGF integ inh 14.2 | IN multimer act inactive | TRFRET interf inactive | LEDGF integ conf inactive
CCC(=O)Nc1nnc(S(=O)(=O)N2CCCC2)s1	LEDGF integ inh 14 | IN multimer act inactive | TRFRET interf inactive | LEDGF integ conf inactive
O=C(O)/C=C/C(=O)N1N=C(c2ccco2)CC1c1ccco1 (configuration not stated)	LEDGF integ inh 51 | IN multimer act inactive | TRFRET interf inactive | LEDGF integ conf inactive
Cn1cc(C(=O)N/N=C/C2=C(N3CCOCC3)C(=C/c3ccc([N+](=O)[O-])cc3)/CC2)ccc1=O	LEDGF integ inh 87.7 | IN multimer act inactive | TRFRET interf inactive | LEDGF integ conf inactive
Cc1cccc(/N=C/c2sc3ccccc3c2O)n1	LEDGF integ inh 50 | IN multimer act inactive | TRFRET interf inactive | LEDGF integ conf inactive
CCOC(=O)C1CCN(CC(=O)N2CCc3ccccc32)CC1	none
CN(CCOC(=O)CCCc1ccccc1)C1CN(Cc2cn(Cc3ccccc3F)nn2)S(=O)(=O)C1 (configuration not stated)	none (no result: Rin1 Abl inh)
Cc1sc2ncnc(N3CCC(C(=O)Nc4ccc(OC(F)F)c(Cl)c4)CC3)c2c1C	none
CC(=O)c1cccc(-c2ccc3c(c2)C(C)(Cc2ccc(S(C)(=O)=O)cc2)C(=O)N3)c1 (configuration not stated)	LEDGF integ inh 48.5 | IN multimer act inactive | TRFRET interf inactive | LEDGF integ conf inactive
CCCN(CCC)C(=S)NC(=O)c1ccc(Cl)cc1Cl	LEDGF integ inh 16.4 | IN multimer act inactive | TRFRET interf inactive | LEDGF integ conf inactive
CCCCCCN1C[C@@H](O)[C@H](n2cc(COC(=O)c3ccccc3)nn2)C[C@@H]1c1ccc(C)cc1	none
CCN1CCCC1CNC(=O)Cn1nc(C)n2c(cc3cc(F)ccc32)c1=O (configuration not stated)	LEDGF integ inh 19.0 | IN multimer act inactive | TRFRET interf inactive | LEDGF integ conf inactive
COC(=O)CCC[C@H](C)[C@@H](NS(=O)(=O)c1ccc(C)cc1)C(C)(C)C	LEDGF integ inh 40.5 (no result: Rin1 Abl inh) | IN multimer act inactive | TRFRET interf inactive | LEDGF integ conf inactive
COc1ccc(C2C(C#N)=C(N)Oc3c2c(C)nn3-c2ccccc2)cc1Cn1nc(C)c([N+](=O)[O-])c1C (configuration not stated)	none
O=C(CCl)N1N=C(c2ccco2)CC1c1ccco1 (configuration not stated)	UHRF1 binding 33, LEDGF integ inh 49 | IN multimer act inactive | TRFRET interf inactive | LEDGF integ conf inactive
Oc1ccc(-c2cn3c(n2)SCC3)cc1	none

Bioassay records (PubChem)
